{"data": "Measurements of several laboratories", "target": "Death-associated protein kinase 1 (DAPK1, Homo sapiens, UniProt P53355)", "note": "Compare with care: the assays were run in different laboratories."}
{"Structure (SMILES)": "Nc1ncc2c(n1)-c1c([nH]c3ccc(C#CC4CC4)cc13)CCCC2", "assay": "binding, competition with immobilised ligand", "setting": "1 µM", "remaining binding [%]": 87}
{"Structure (SMILES)": "FC(F)(F)c1ccc2c(c1)nc(-c1cccnc1)n2C1CC1", "assay": "cell-free assay, competition with immobilised ligand", "setting": "1 µM", "remaining binding [%]": 100}
{"Structure (SMILES)": "CCN1CCN(Cc2ccc(C(=O)Nc3ccc(C)c(Oc4ccc5c(c4)CC(=O)N5)c3)cc2C(F)(F)F)CC1", "assay": "binding, competition with immobilised ligand", "setting": "1 µM", "remaining binding [%]": 100}
{"Structure (SMILES)": "N[C@@H]1CCN(c2nccc(-c3cnn4ncccc34)n2)C1", "assay": "binding", "setting": "1 µM", "remaining binding [%]": 97}
{"Structure (SMILES)": "COc1cnc(Nc2cccc(S(N)(=O)=O)c2)nc1N1CCN(c2ccccc2)C(=O)C1", "assay": "binding, competition with immobilised ligand", "setting": "1 µM", "remaining binding [%]": 95}
{"Structure (SMILES)": "COc1cc(-c2cn(C3CCc4c(F)cccc4N(CC(F)(F)F)C3=O)nn2)ccc1-n1cnc(C)c1 (centres unmarked)", "assay": "cell-free assay, competition with immobilised ligand", "setting": "1 µM", "remaining binding [%]": 99}
{"Structure (SMILES)": "CNC(=O)[C@@H]1CC[C@@H](n2c(-c3ccc4cnccc4c3)nc3ccc(C(=O)NCc4cccc(C(N)=O)c4)cc32)C1", "assay": "binding, competition with immobilised ligand", "setting": "1 µM", "remaining binding [%]": 100}
{"Structure (SMILES)": "O=C1CCc2cc(Nc3cc(OC4CCOCC4)c([N+](=O)[O-])cc3Cl)ccc2N1", "assay": "cell-free assay, competition with immobilised ligand", "setting": "1 µM", "remaining binding [%]": 90}
{"Structure (SMILES)": "Cc1cnc(Nc2ccc(C(=O)N3CCC(N4CCCC4)CC3)cc2)nc1-c1cc2ccccc2s1", "assay": "binding, competition with immobilised ligand", "setting": "1 µM", "remaining binding [%]": 16}
{"Structure (SMILES)": "Cn1nc(C(=O)NCc2ccc(C(=O)O)cc2)cc1-c1ccc2[nH]ccc2c1", "assay": "cell-free assay, competition with immobilised ligand", "setting": "0.1 µM", "remaining binding [%]": 97}
{"Structure (SMILES)": "O=C(NCCCN1CCOCC1)c1ccc(Nc2nccc(-c3cc4ccccc4s3)n2)cc1", "assay": "binding, competition with immobilised ligand", "setting": "1 µM", "remaining binding [%]": 18}
{"Structure (SMILES)": "CN(C)c1nccc(-c2cnc3ncccn23)n1", "assay": "binding", "setting": "1 µM", "remaining binding [%]": 92}
{"Structure (SMILES)": "O=C(c1ccc(Nc2ncc(Cl)c(-c3cc4ccccc4s3)n2)cc1)N1CCC(N2CCCC2)CC1", "assay": "binding, competition with immobilised ligand", "setting": "1 µM", "remaining binding [%]": 20}
{"Structure (SMILES)": "CN(C)c1nccc(-c2cnn3ncccc23)n1", "assay": "binding", "setting": "1 µM", "remaining binding [%]": 100}
{"Structure (SMILES)": "COc1ncc2cc3ccccc3nc2c1C#N", "assay": "cell-free assay, competition with immobilised ligand", "setting": "5 µM", "remaining binding [%]": 95}
{"Structure (SMILES)": "CC(=O)N1CCC(c2ccc(C(=O)NC3=NCCN3)cc2C(F)(F)F)CC1", "assay": "cell-free assay, competition with immobilised ligand", "setting": "1 µM", "remaining binding [%]": 100}
{"Structure (SMILES)": "C[C@@H]1CCN(c2nccc(-c3cnn4ncccc34)n2)C1", "assay": "binding", "setting": "1 µM", "remaining binding [%]": 79}
{"Structure (SMILES)": "Nc1c(C(=O)NCc2ccc(C(=O)NCCCC3CCCCC3)cc2)cnn1-c1ccccc1", "assay": "cell-free assay, competition with immobilised ligand", "setting": "0.1 µM", "remaining binding [%]": 92}
{"Structure (SMILES)": "CN(c1nccc(-c2cnn3ncccc23)n1)C1CC1", "assay": "binding", "setting": "1 µM", "remaining binding [%]": 100}
{"Structure (SMILES)": "O=C(Nc1c[nH]nc1C(=O)NC1CCNCC1)c1cc(F)cc(F)c1", "assay": "binding, competition with immobilised ligand", "setting": "1 µM", "remaining binding [%]": 100}
